SENP8 block-1: SENP8 protease inhibitors, primary screen, biochemical, luminescence; inhibition, % at 10 µM; 330,000 compounds, 1.2% hits; AID 2540, 2010; purified SENP8, Z-RLRGG-aminoluciferin cleavage; in the data active = inhibition above about 50%
SENP6 inh: SENP6 protease inhibitors, primary screen, biochemical, luminescence, uHTS | Recombinant SENP6 catalytic domain, aminoluciferin luminescence | Sentrin-specific protease 6 (Homo sapiens), Q9GZR1 | inhibition, % at 10 µM | 330,000 compounds, 1.8% hits;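 active = inhibition above about 50% at the single tested dose, limit read from the data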;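 also: plate controls were DMSO wells with enzyme for no effect and DMSO wells lacking enzyme for full effect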
Target sequence (Q9GZR1 628-1112 limits assumed): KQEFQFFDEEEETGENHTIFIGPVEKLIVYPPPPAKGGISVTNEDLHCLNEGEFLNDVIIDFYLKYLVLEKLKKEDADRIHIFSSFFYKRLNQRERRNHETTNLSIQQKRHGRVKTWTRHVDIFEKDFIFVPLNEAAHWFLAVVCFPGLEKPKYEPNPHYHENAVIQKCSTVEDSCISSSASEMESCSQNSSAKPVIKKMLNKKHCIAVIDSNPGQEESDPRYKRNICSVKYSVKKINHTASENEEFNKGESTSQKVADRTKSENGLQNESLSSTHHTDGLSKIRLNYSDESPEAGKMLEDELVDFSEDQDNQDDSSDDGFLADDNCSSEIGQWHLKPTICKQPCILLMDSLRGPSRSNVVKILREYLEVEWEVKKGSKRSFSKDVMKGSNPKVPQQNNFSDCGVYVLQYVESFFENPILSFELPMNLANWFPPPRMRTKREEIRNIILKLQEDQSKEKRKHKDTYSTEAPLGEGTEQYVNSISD
SENP8 block-2: human SENP8 protease inhibitors, primary screen, biochemical, fluorescence, Nedd8 protein substrate, uHTS | Sentrin-specific protease 8 (Homo sapiens), Q96LD8 | 360,000 compounds, 0.64% hits | recombinant SENP8 | inhibition, % at 20 µM; in the data active = inhibition mostly above about 40%, no sharp cut-off; inactive = mostly below about 27%
SENP1 inh: human SENP1 catalytic domain inhibitors, primary screen, biochemical, FRET, uHTS; Sentrin-specific protease 1 (Homo sapiens), Q9P0U3; recombinant SENP1 catalytic domain, CyPet-SUMO1-YPet FRET cleavage; inhibition, % at 10 µM; AID 624204, 2012; 360,000 compounds, 0.21% hits;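 active = inhibition at least 30% at 10 µM, raw YFP signal under a set limit, fluorescence ratio 0.5 to 1.5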;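 also: 0% = enzyme with DMSO and 100% = no enzyme wells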
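Controls: no-enzyme wells low, DMSO-plus-enzyme wells high control. Test system: human recombinant His6-tagged SENP1 catalytic domain enzyme. Reagent: SFCypet-SUMO1-SFYpet FRET protein substrate, 25 nM final. Doses: one dose per compound, 10 µM, 0.5% DMSO. Detection: FRET, CFP and YFP emission. Timing: 50 min reaction at room temperature.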
SENP7 inh: SENP7 protease inhibitors, primary screen, biochemical, luminescence, uHTS | recombinant SENP7, Z-RLRGG-aminoluciferin luminescence, 40 min | inhibition, % at 5 µM | 330,000 compounds, 1.5% hits | AID 434973, 2010;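 active = inhibition above about 50% at the single test dose, limit read from the data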;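 also: plate controls were DMSO with enzyme for no effect and no enzyme buffer wells for full effect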
SENP8 conf: SENP8 protease inhibitors, retest, confirmation, biochemical, luminescence, single concentration. shares compounds with SENP7 inh. 6,200 compounds, 40% hits. inhibition, % at 12.5 µM. AID 488912, 2010. Recombinant SENP8, Z-RLRGG-aminoluciferin luminescence, 60 min;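 active = mean inhibition across replicates above about 50%, limit read from the data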
SENP6 conf: SENP6 protease inhibitors, confirmation, biochemical, luminescence, single concentration; shares compounds with SENP7 inh; inhibition, % at 12.5 µM; recombinant SENP6, Z-RLRGG-aminoluciferin luminescence; 6,200 compounds, 58% hits
SENP7 confirm: SENP7 protease inhibitors, retest, confirmation, biochemical, luminescence, single concentration | shares compounds with SENP7 inh | recombinant SENP7, Z-RLRGG-aminoluciferin luminescence, 40 min | inhibition, % at 12.5 µM | 6,200 compounds, 69% hits | AID 488917, 2010
Casp3 SENP sel: caspase-3 protease inhibitors, confirmation, selectivity assay for SENP inhibitor project, biochemical, single concentration | shares compounds with SENP7 inh | purified caspase-3, Z-DEVD-aminoluciferin luminescence, 60 min | 6,200 compounds, 60% hits | inhibition, % at 12.5 µM;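 active = mean inhibition above about 50%, limit read from the data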;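 also: plate controls were enzyme with DMSO for no effect and wells without caspase-3 for full effect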
Luc interf: luminescence interference (SENP counter-screen); shares compounds with SENP7 inh; Pre-incubated SENP8/Z-RLRGG-aminoluciferin, luciferase luminescence interference; inhibition, % at 12.5 µM; 6,200 compounds, 39% hits;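 active = mean inhibition above about 50% when retested at one dose, limit read from the data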;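 also: plate controls were DMSO wells with completed reaction for no effect and substrate without enzyme for full effect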
* = called active by the depositor; nt = no result shown. Most compounds without a hit are left out; they make up all but 2.5% or so of the library.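 The calls were made as follows, unless noted: active = mean inhibition above about 50% in the one-dose retest (limit read from the data); inactive = the rest.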

SMILES	SENP8 block-1	SENP6 inh	SENP8 block-2	SENP1 inh	SENP7 inh	SENP8 conf	SENP6 conf	SENP7 confirm	Casp3 SENP sel	Luc interf
Nc1cc2c(cc1Cl)-c1ccc([N+](=O)[O-])cc1C2=NO	nt	nt	24	90	nt	nt	nt	nt	nt	nt
COc1ccc(-c2nc3ccc([N+](=O)[O-])cc3o2)cc1	10	24	2	-1	69*	-4	3	8	13	1
COc1ccccc1N=NC1C(=O)N(C(N)=S)N=C1C (stereo not given)	2	-12	31	7	5	nt	nt	nt	nt	nt
c1ccc(COc2ccc(-c3csnn3)cc2)cc1	41	66*	25	4	73*	6	14	24	21	7
COc1ccc(/C(N)=N/OC(=O)c2ccco2)cc1	84*	91*	17	-1	24	89*	90*	98*	91*	86*
O=C(NN=c1c(=O)c2ccccc2c1=O)c1ccccc1	71*	76*	69*	3	84*	-16	71*	19	-3	3
C/C(=N\NC(=O)c1cc(Br)ccc1O)c1cccs1	34	63*	-231	-2	19	27	39	30	40	4
O=[N+]([O-])c1cc(-c2n[nH]c(-c3ccccc3)n2)cc([N+](=O)[O-])c1	3	-2	6	1	12	nt	nt	nt	nt	nt
CCCCOc1ccc(-c2ncc(C(=O)O)c(C)n2)cc1	80*	86*	21	2	88*	88*	87*	98*	48	64*
COc1ccc(NC(=O)c2nc3ccccc3s2)cc1	95*	95*	9	0	97*	4	98*	102*	94*	75*
CCOc1ccccc1NC(=O)Nc1ccc2c(c1)OCO2	72*	86*	-1	-1	85*	4	81*	97*	79*	79*
Cc1ccc(C)c(NS(=O)(=O)c2cc(C(=O)NCc3ccccn3)ccc2C)c1	3	-4	8	-2	-2	nt	nt	nt	nt	nt
Cc1ccc(Nc2nc(N)c3ccccc3n2)cc1Cl	97*	97*	-289	-3	98*	99*	100*	103*	93*	85*
O=C(OCC(=O)N1CCc2ccccc21)c1ccccn1	-10	-20	-6	2	-5	nt	nt	nt	nt	nt
Oc1ccc(-c2cn3ccccc3n2)cc1O	-12	-6	-144	2	-2	nt	nt	nt	nt	nt
COC(=O)[C@@]12C[C@@H](CC(=O)N3CCOCC3)C(=O)N(Cc3ccc4c(c3)OCO4)C1=CCC(C)(C)C2	nt	nt	30	2	nt	nt	nt	nt	nt	nt
Cc1ccc(OCC(=O)Nc2ccccc2C(=O)N2CCCC2)cc1	6	6	8	0	4	nt	nt	nt	nt	nt
CCOC(=O)CNC(=O)c1sc(NC(=O)c2ccccc2F)nc1C	70*	77*	-13	-3	88*	-5	75*	94*	92*	79*
Clc1nccnc1N/N=C/c1ccc(Br)cc1	94*	96*	-204	0	98*	97*	98*	102*	97*	96*

Screens as filed in PubChem BioAssay.
